Results pooled from the literature.
Lines come from different studies, so protocols differ.
Target: MAP kinase-activated protein kinase 5 (MAPKAPK5, Homo sapiens, UniProt Q8IW41)
Residues used in one study (Q8IW41 1-473): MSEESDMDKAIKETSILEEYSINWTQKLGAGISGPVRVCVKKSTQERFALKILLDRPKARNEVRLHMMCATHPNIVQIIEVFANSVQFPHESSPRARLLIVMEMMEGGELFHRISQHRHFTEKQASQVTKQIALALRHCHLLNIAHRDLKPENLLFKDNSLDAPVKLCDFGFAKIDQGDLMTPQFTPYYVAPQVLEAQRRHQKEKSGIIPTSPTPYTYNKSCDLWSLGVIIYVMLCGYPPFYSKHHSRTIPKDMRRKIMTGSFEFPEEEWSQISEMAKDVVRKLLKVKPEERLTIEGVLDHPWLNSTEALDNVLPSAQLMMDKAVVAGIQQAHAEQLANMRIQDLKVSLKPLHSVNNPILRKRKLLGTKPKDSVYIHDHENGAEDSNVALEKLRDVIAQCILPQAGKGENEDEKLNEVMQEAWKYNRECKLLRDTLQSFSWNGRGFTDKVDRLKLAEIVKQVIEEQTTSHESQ

FC(F)(F)Oc1cccc(-c2cnc3ccc(-c4ccncc4)nn23)c1  activity vs control (enzyme activity; inhibitor; radiometric; 1 µM): 85%
Cc1ccc(Nc2nccc(N(C)c3ccc4c(C)n(C)nc4c3)n2)cc1S(N)(=O)=O  inhibition (enzyme activity; inhibitor; 0.3 µM): -3%
CO[C@@H](C)c1c(Nc2ccc([C@@H](N(C)C(=O)C3CCS(=O)(=O)CC3)C(F)(F)F)cc2)cnc2cc(Cl)nn12  remaining binding (cell-free assay; competition with immobilised ligand; 1 µM): 100%
COc1cc(Nc2cnc(C#N)c(O[C@H](C)CN(C)C)n2)ncc1-c1cnn(C)c1  remaining activity (enzyme activity; inhibitor; radiometric; 1 µM): 78%
FC(F)c1nc2ccccc2n1-c1nc(N2CCOCC2)nc(N2CCOCC2)n1  remaining activity (enzyme activity; inhibitor; 10 µM): 82%
O=C1Nc2ccc(Cl)cc2C1=Cc1cc(Cl)c(O)c(Cl)c1  remaining signal (cell-free assay; 0.5 µM): 92.4%
Cc1ccc(C(=O)Nc2ccc(CN3CCN(C)CC3)c(C(F)(F)F)c2)cc1C#Cc1cnc2cccnn12  remaining activity (enzyme activity; inhibitor; 23.5 nM): 84%
C[C@@H]1CCN(C(=O)CC#N)C[C@@H]1N(C)c1ncnc2[nH]ccc12  remaining signal (cell-free assay; inhibitor; 0.5 µM): 97.3%
Nc1cnc(N2CCc3cc(S(=O)(=O)Nc4c(F)cc(Cl)cc4F)cc(N4CCCC4=O)c32)nc1  remaining binding (cell-free assay; competition with immobilised ligand; 1 µM): 92%
Cc1cc(NC(=O)c2cccc3cc(-c4cccc5[nH]nc(N)c45)ccc23)ccc1F  activity vs control (enzyme activity; inhibitor; 0.1 µM): 103%
CN(C)c1ncnc(-c2ccc3nc(Nc4cc(CN5CCN(C(=O)CC(F)(F)F)CC5)ccn4)[nH]c3c2)c1Cl  remaining binding (cell-free assay; competition with immobilised ligand; 1 µM): 96%
CC(C)(C)C(=O)c1sc(NC2CCCCC2)nc1N  remaining activity (enzyme activity; inhibitor; 10 µM): 103%
COCCOc1nc(-c2ccc(Cl)nc2)nc2c1CN(C(=O)c1ncn3ccccc13)CC2  remaining binding (cell-free assay; competition with immobilised ligand; 0.1 µM): 100%
CNc1cccc2cc(C(=O)Nc3ccc(C(=O)O)cc3)c(=O)[nH]c12  inhibition (enzyme activity; inhibitor; 10 µM): 20%
Cc1cc(-n2nc(Cc3cc(F)cc(C(F)(F)F)c3)nc2C)ccc1C(N)=O  remaining binding (cell-free assay; competition with immobilised ligand; 1 µM): 100%
CCCOc1ccc(OC)c(F)c1C(=O)c1ccc(C(=O)N[C@@H]2CNC[C@H]2NC(=O)c2ccc3[nH]ncc3c2)cc1  remaining activity (enzyme activity; inhibitor; 10 µM): 91%
C[C@H](NC(=O)c1cnc2n1[C@](C)(Cc1ccc(C#N)cc1)C(=O)N2c1cc(Cl)c(F)c(Cl)c1)C(=O)NC1(c2ccccn2)CC1  remaining binding (cell-free assay; competition with immobilised ligand; 1 µM): 96%
O=C(Nc1cnn(-c2csc(C(=O)NC3COC3)c2)c1)Nc1ccccc1Cl  remaining activity (enzyme activity; inhibitor; 5 µM): 92.8%
